Laboratory results: ChEMBL document CHEMBL2434847, “Design, synthesis, and structure-activity relationships of novel 6,7-disubstituted-4-phenoxyquinoline derivatives as potential antitumor agents” (Eur J Med Chem, 2013)

Tests used:
[1] = tested on: HT-29; test: Cytotoxicity against human HT-29 cells after 72 hrs by MTT assay; conditions: HT-29, 72 h
[2] = tested on: A549; test: Cytotoxicity against human A549 cells after 72 hrs by MTT assay; format: functional, cell-based; conditions: A549, 72 h
Procedure, shortened: (§1)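 Cells grown in MEM with 10% FBS; about 4 × 10³ cells per well, preincubated 24 h at 37 °C in 5% CO₂, then exposed to compound for 72 h. Each line tested three times; IC50 is mean of three determinations.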

[3] = biological target: Epidermal growth factor receptor (Homo sapiens, UniProt P00533); test: Inhibition of EGFR (unknown origin) using poly (Glu, Tyr) (4:1) as substrate after 30 mins by spectrophotometric analysis
Sequence of Epidermal growth factor receptor (P00533 whole entry): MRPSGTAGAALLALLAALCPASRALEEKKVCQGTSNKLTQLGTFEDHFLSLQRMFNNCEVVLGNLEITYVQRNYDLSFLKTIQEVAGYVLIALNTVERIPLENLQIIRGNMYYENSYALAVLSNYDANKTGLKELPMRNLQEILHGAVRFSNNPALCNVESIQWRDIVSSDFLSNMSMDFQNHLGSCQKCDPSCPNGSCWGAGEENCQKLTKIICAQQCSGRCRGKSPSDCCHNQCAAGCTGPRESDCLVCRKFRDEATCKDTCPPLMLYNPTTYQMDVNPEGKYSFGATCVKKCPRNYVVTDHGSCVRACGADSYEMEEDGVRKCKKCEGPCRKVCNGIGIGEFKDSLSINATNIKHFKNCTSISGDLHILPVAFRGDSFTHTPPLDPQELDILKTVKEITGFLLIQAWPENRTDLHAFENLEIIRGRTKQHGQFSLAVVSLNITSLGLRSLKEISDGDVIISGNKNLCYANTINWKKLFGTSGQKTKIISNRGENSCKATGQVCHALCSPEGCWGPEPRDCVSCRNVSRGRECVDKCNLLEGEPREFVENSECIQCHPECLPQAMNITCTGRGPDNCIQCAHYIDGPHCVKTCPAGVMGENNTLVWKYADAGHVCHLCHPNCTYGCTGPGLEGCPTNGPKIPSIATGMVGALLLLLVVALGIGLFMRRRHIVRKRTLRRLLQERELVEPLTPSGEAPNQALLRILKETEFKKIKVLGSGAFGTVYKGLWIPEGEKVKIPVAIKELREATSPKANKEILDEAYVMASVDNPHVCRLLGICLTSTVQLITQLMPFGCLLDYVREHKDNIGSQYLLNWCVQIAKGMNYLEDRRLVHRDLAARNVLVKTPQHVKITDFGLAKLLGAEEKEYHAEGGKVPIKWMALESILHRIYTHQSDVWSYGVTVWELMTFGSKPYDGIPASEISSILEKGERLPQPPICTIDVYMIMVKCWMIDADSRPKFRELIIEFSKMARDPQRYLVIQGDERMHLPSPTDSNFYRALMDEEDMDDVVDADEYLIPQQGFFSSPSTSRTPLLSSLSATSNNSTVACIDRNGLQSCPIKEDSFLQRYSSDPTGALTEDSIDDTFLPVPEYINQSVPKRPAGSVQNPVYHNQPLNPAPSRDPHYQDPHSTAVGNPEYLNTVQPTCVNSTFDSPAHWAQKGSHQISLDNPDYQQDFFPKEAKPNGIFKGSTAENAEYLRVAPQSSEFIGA

[4] = biological target: Mast/stem cell growth factor receptor Kit (Homo sapiens, UniProt P10721); test: Inhibition of c-KIT (unknown origin) using poly (Glu, Tyr) (4:1) as substrate after 30 mins by spectrophotometric analysis
Sequence of Mast/stem cell growth factor receptor Kit (P10721 whole entry): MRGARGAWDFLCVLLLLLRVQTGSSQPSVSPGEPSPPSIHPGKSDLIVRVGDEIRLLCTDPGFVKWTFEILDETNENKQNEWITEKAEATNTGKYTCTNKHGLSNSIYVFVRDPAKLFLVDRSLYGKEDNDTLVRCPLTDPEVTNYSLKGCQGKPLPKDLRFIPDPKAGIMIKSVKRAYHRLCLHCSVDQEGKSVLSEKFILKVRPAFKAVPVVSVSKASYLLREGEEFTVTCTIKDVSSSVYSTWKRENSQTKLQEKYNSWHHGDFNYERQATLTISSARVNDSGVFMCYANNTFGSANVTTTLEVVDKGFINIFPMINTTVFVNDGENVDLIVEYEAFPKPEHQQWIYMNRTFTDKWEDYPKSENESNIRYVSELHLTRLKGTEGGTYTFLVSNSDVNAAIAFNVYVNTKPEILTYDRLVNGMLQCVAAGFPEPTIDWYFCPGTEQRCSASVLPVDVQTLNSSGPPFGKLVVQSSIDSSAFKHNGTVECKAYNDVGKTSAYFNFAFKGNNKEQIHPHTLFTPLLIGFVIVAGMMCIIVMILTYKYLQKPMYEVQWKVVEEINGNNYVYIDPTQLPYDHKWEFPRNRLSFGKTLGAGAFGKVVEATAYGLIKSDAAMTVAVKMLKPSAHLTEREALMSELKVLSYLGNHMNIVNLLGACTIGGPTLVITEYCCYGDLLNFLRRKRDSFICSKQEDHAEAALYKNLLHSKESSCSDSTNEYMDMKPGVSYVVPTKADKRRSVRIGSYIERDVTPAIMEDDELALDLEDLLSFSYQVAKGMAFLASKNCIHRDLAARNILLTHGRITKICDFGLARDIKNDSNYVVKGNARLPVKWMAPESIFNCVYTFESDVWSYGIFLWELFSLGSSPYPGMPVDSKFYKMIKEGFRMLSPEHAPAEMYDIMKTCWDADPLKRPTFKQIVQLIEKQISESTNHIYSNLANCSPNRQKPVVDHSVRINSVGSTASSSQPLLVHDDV

[5] = Ratio of foretinib IC50 to compound IC50 for human H460 cells; format: functional
[6] = biological target: Vascular endothelial growth factor receptor 2 (Homo sapiens, UniProt P35968); test: Inhibition of VEGFR2 (unknown origin) using poly (Glu, Tyr) (4:1) as substrate after 30 mins by spectrophotometric analysis
Sequence of Vascular endothelial growth factor receptor 2 (P35968 whole entry): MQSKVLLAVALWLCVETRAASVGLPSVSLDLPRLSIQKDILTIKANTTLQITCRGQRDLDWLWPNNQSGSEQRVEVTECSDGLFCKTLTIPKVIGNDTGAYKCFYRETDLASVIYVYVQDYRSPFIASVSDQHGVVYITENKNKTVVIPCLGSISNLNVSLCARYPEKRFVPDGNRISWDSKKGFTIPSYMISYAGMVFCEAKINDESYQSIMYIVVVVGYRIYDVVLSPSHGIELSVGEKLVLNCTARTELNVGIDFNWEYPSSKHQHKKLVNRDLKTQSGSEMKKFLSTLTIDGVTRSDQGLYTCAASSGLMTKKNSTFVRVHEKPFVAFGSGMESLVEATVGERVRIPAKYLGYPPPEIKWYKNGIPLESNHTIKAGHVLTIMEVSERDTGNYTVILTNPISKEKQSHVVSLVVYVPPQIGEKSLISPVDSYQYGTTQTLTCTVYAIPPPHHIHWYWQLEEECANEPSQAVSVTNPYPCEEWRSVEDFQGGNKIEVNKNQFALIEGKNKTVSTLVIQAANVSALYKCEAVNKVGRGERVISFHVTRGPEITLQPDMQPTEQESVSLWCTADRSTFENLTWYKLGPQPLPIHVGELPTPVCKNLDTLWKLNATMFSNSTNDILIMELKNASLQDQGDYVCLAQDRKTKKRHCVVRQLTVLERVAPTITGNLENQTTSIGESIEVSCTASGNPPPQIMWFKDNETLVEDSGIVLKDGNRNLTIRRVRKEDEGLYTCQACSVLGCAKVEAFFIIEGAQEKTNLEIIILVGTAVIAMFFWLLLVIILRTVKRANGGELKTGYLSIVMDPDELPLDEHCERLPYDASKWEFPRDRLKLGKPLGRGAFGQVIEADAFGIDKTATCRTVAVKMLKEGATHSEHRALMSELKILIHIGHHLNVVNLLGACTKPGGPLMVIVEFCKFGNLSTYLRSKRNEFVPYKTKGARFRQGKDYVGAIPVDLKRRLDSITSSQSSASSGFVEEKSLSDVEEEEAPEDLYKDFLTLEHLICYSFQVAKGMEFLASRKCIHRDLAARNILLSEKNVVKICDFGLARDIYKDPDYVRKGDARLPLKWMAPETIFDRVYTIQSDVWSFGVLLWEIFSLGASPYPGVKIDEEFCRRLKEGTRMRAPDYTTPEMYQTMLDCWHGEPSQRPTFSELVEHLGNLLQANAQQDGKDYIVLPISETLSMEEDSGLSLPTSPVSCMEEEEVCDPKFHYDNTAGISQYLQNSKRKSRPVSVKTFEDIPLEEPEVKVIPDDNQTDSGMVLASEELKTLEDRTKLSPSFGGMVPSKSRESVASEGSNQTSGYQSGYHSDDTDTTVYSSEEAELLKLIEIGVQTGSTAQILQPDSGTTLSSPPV

[7] = tested on: U-87 MG; test: Ratio of foretinib IC50 to compound IC50 for human U87MG cells; format: functional, U-87MG ATCC
[8] = biological target: Platelet-derived growth factor receptor beta (Homo sapiens, UniProt P09619); test: Inhibition of PDGFRbeta (unknown origin) using poly (Glu, Tyr) (4:1) as substrate after 30 mins by spectrophotometric analysis
[9] = tested on: MKN-45; test: Cytotoxicity against human MKN45 cells after 72 hrs by MTT assay; conditions: MKN-45, 72 h
[10] = biological target: Hepatocyte growth factor receptor (Homo sapiens, UniProt P08581); test: Inhibition of c-MET (unknown origin) using poly (Glu, Tyr) (4:1) as substrate after 30 mins by spectrophotometric analysis
Sequence of Hepatocyte growth factor receptor (P08581 whole entry): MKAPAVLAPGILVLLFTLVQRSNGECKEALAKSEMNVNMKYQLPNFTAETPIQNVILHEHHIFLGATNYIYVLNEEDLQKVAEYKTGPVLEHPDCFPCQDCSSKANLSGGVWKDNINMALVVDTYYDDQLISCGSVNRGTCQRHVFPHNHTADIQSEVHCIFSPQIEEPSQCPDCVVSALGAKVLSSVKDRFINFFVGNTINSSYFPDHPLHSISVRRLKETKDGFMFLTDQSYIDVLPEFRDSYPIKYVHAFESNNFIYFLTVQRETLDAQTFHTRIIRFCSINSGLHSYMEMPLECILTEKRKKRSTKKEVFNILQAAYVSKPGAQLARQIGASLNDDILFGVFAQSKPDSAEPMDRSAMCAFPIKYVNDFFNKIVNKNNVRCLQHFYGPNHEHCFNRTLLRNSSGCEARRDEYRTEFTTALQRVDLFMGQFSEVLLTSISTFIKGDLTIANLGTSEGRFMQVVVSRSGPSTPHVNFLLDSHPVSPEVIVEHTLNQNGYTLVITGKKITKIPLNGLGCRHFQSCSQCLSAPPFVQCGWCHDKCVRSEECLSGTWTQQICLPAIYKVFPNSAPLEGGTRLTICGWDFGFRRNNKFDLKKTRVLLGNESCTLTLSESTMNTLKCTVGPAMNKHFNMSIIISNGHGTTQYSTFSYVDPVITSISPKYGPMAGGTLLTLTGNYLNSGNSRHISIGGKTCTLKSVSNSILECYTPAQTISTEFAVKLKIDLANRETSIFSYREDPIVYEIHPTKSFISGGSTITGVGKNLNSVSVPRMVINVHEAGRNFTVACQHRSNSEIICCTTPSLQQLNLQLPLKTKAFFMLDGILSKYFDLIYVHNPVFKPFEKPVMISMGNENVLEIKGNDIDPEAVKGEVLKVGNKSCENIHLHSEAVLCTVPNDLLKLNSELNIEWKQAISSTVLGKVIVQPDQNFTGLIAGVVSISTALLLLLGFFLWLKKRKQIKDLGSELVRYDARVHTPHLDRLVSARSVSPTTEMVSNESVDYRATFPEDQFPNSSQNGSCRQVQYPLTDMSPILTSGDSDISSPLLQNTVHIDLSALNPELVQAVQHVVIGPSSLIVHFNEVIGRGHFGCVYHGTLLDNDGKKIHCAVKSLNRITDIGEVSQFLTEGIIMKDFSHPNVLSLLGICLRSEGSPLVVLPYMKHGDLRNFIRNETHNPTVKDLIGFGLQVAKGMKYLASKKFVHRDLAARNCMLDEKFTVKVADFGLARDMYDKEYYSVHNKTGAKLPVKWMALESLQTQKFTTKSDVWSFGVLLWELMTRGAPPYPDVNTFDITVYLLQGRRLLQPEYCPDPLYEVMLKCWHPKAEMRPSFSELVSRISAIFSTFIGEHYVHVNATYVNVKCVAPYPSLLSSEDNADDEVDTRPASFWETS

[11] = Cytotoxicity against human H460 cells after 72 hrs by MTT assay; conditions: NCI-H460, 72 h
[12] = tested on: HT-29; test: Ratio of foretinib IC50 to compound IC50 for human HT-29 cells; format: functional
[13] = Cytotoxicity against human U87MG cells after 72 hrs by MTT assay; format: functional, cell-based, U-87MG ATCC; conditions: U-87 MG; procedure, shortened: as §1
[14] = biological target: T1, Receptor-type tyrosine-protein kinase FLT3 (Homo sapiens, UniProt P36888); test: Inhibition of FLT3 (unknown origin) using poly (Glu, Tyr) (4:1) as substrate after 30 mins by spectrophotometric analysis
T1 sequence (P36888 whole entry): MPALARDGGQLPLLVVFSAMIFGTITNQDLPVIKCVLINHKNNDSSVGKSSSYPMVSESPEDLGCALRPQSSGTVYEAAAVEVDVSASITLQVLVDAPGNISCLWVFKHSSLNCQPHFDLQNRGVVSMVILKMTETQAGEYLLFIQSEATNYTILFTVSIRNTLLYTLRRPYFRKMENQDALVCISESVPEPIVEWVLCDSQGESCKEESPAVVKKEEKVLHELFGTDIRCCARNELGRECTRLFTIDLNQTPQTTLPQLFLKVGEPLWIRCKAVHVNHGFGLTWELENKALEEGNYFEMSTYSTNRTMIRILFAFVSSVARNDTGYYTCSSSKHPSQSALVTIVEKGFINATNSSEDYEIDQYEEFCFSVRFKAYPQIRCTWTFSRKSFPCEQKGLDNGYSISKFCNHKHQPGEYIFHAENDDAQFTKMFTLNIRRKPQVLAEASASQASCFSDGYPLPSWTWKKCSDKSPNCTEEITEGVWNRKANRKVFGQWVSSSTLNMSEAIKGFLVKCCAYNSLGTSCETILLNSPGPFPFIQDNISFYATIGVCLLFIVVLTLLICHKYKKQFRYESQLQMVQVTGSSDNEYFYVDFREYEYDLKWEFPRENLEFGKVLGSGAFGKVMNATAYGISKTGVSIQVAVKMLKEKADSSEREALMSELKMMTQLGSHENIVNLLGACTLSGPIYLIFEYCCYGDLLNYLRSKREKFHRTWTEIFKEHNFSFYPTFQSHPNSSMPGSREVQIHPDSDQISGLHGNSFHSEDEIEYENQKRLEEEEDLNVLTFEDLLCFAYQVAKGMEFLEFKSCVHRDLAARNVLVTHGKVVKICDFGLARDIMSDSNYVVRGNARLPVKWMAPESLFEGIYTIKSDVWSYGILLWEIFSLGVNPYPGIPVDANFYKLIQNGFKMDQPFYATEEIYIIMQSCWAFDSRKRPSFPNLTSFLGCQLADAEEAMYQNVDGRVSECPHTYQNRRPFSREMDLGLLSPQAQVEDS

Compound: COc1cc2c(Oc3ccc(NC(=O)c4cc(-c5ccc(C)cc5)ccn4)cc3F)ccnc2cc1OCCCN1CCN(C)CC1
- IC50 [1]: 26 nM
- IC50 [2]: 100 nM
- IC50 [3]: 90 nM
- IC50 [4]: 450 nM
- Ratio IC50 [5]: 5.8
- IC50 [6]: 532 nM
- Ratio IC50 [7]: 1.2
- IC50 [8]: 1.42 nM
- IC50 [9]: 73 nM
- IC50 [10]: 1.39 nM
- IC50 [11]: 37 nM
- Ratio IC50 [12]: 7.3
- IC50 [13]: 810 nM
- IC50 [14]: 1.08 nM
